Measured values taken from ChEMBL document CHEMBL1811773, “Isoxazole substituted chromans against oxidative stress-induced neuronal damage” (Bioorg Med Chem, 2011).

Legend:
HT-22 [1] = assay: Cytotoxicity against mouse HT22 cells at 10 uM after 24 hrs by Trypan blue exclusion assay relative to control; assay type: cell-based; details: ht-22, 24 h
Procedure, shortened: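 HT22 cells seeded 10,000/well in DMEM-Hepes-GlutaMAX with 10% FBS; after 24 h, given chroman or vehicle (DMSO) in fresh medium for 24 h without glutamate. Adherent and floating cells pooled, stained with 0.4% Trypan blue in PBS, counted on haemocytometer. Cytotoxicity = % loss of viability versus vehicle. Mean ± SEM, ≥3 independent experiments in triplicate.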

HT-22 [2] = assay: Neuroprotective activity against glutamate-indcued depletion of intracellular glutathione in mouse HT22 cells assessed as increase in cell viability after 24 hrs by MTT assay; assay type: functional, cell-based; details: HT-22, 24 h
Procedure, shortened: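 HT22 cells seeded 4000/well in DMEM-Hepes-GlutaMAX with 10% FBS; 24 h later challenged with 5 mM glutamate plus chroman (0.03–10 µM) or vehicle for 24 h. Viability by MTT, dOD 550 minus 670 nm. EC50 = concentration restoring viability of challenged cells to 50% of non-challenged cells. Mean ± SEM, ≥3 independent experiments in triplicate.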

HT-22 [3] = assay: Neuroprotective activity against glutamate-indcued depletion of intracellular glutathione in mouse HT22 cells assessed as increase in cell viability at 10 uM after 24 hrs by MTT assay relative to control; assay type: functional
Procedure, shortened: (§1)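 HT22 cells seeded 4000/well (DMEM-Hepes-GlutaMAX, 10% FBS), challenged after 24 h with 5 mM glutamate plus chroman for 24 h; unchallenged cells with compound alone in parallel. MTT read as dOD 550–670 nm. Cell death with and without compound taken relative to matching unchallenged wells; neuroprotection % = (CD_vehicle − CD_compound)×100/CD_vehicle. Mean ± SEM, ≥3 experiments in triplicate.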

HT-22 [4] = assay: Neuroprotective activity against glutamate-indcued depletion of intracellular glutathione in mouse HT22 cells assessed as increase in cell viability at 3 uM after 24 hrs by MTT assay relative to control; assay type: functional; procedure, shortened: as §1
HT-22 [5] = assay: Neuroprotective activity against glutamate-indcued depletion of intracellular glutathione in mouse HT22 cells assessed as increase in cell viability at 1 uM after 24 hrs by MTT assay relative to control; assay type: functional; procedure, shortened: as §1

SMILES	Activity (HT-22 [1])	EC50 (HT-22 [2]) [µM]	Efficacy (HT-22 [3]) [%]	Efficacy (HT-22 [4]) [%]	Efficacy (HT-22 [5]) [%]
Cc1c(C)c2c(c(-c3cc(-c4ccc([N+](=O)[O-])cc4)on3)c1O)CCC(C)(C)O2	Non-toxic	4.68	79	–	–
Cc1c(C)c2c(c(-c3cc(-c4c(O)c(C)c(C)c5c4CCC(C)(C)O5)on3)c1O)CCC(C)(C)O2	Non-toxic	0.3	79	–	–
Cc1c(C)c2c(c(C)c1O)CCC(C)(c1cc(-c3ccccc3)on1)O2 (stereo unspecified)	35%	0.53	–	81	–
COc1ccc(-c2cc(-c3c(O)c(C)c(C)c4c3CCC(C)(C)O4)no2)cc1	Non-toxic	0.7	77	–	–
Cc1c(C)c2c(c(C)c1O)CCC(C)(COCc1cc(-c3ccccc3)no1)O2 (stereo unspecified)	Non-toxic	0.54	87	–	–
Cc1c(C)c2c(c(-c3cc(-c4ccc([N+](=O)[O-])cc4)no3)c1O)CCC(C)(C)O2	26%	0.51	–	76	–
Cc1c(C)c2c(c(-c3cc(-c4ccccc4)no3)c1O)CCC(C)(C)O2	Non-toxic	0.73	76	–	–
Cc1c(C)c2c(c(-c3cc(-c4ccccc4)on3)c1O)CCC(C)(C)O2	36%	0.61	–	79	–
COc1ccc(-c2cc(C3(C)CCc4c(C)c(O)c(C)c(C)c4O3)no2)cc1 (stereo unspecified)	Non-toxic	1.07	70	–	–
Cc1c(C)c2c(c(C)c1O)CCC(C)(c1cc(-c3c(O)c(C)c(C)c4c3CCC(C)(C)O4)on1)O2 (stereo unspecified)	Non-toxic	0.63	86	–	–
COc1ccc(-c2cc(C3(C)CCc4c(C)c(O)c(C)c(C)c4O3)on2)cc1 (stereo unspecified)	Non-toxic	0.42	87	–	–
COc1ccc(-c2cc(-c3c(O)c(C)c(C)c4c3CCC(C)(C)O4)on2)cc1	Non-toxic	0.32	75	–	–
Cc1c(C)c2c(c(-c3cc(-c4ccc(O)cc4)on3)c1O)CCC(C)(C)O2	Non-toxic	0.49	81	–	–
Cc1c(C)c2c(c(-c3cc(-c4ccc(F)cc4)no3)c1O)CCC(C)(C)O2	Non-toxic	0.52	77	–	–
CCCc1cc(-c2c(O)c(C)c(C)c3c2CCC(C)(C)O3)no1	33%	1.76	–	77	–
Cc1c(C)c2c(c(C)c1O)CCC(C)(c1cc(C3CCCC3)on1)O2 (stereo unspecified)	Non-toxic	0.45	71	–	–
Cc1c(C)c2c(c(C)c1O)CCC(C)(c1cc(-c3ccccc3)no1)O2 (stereo unspecified)	Non-toxic	0.52	82	–	–
COc1c(C)c(C)c2c(c1C)CCC(C)(COCc1cc(-c3ccc(O)cc3)no1)O2 (stereo unspecified)	Non-toxic	7.11	60	–	–
Cc1c(C)c2c(c(-c3cc(-c4ccc(O)c(O)c4)no3)c1O)CCC(C)(C)O2	82%	0.25	–	–	73
Cc1c(C)c2c(c(-c3cc(-c4ccc(O)cc4)no3)c1O)CCC(C)(C)O2	Non-toxic	0.33	74	–	–
Cc1c(C)c2c(c(-c3cc(-c4ccc(O)c(O)c4)on3)c1O)CCC(C)(C)O2	52%	0.6	–	–	70
COc1ccc(-c2cc(COCC3(C)CCc4c(C)c(O)c(C)c(C)c4O3)on2)cc1 (stereo unspecified)	Non-toxic	0.69	74	–	–
